From ChEMBL document CHEMBL1250427, “Synthesis and biodistribution of [11C]A-836339, a new potential radioligand for PET imaging of cannabinoid type 2 receptors (CB2)” (Bioorg Med Chem, 2010)

Experiments:
Spleen [1] = assay: Drug uptake in CD1 mouse spleen at 5 to 7 mBq, iv after 60 mins in presence of AM630; assay type: ADME, organism-based; settings: in vivo, 1 h
In short: (§1)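 Blocking study in male CD1 mice, either controls or LPS-treated (5 mg/kg LPS O111:B4 i.p., 5 days earlier). AM630 (3 mg/kg) or GW405833 (2 mg/kg) was given s.c. in 0.1 mL DMSO; vehicle controls received DMSO alone. [11C]radioligand ([…], ~150 GBq/μmol) was injected i.v. 30 min later. Tissues harvested at 60 min and γ-counted. Mean ± SD, n=3.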

Brain [2] = assay: Drug uptake in LPS-stimulated CD1 mouse brain at 5 to 7 mBq, iv administered 5 days post LPS challenge; assay type: ADME, organism-based; settings: in vivo, 120 h
In short: (§2)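 Male CD1 mice given LPS (strain O111:B4, 5 mg/kg in saline, i.p.) 5 days before study. [11C]radioligand ([…], ~150 GBq/μmol, 0.2 mL saline) injected into the tail vein. Mice killed at 60 min and brain regions dissected and γ-counted. Uptake given as %ID/g tissue and as blood-normalized %ID/g tissue × body weight (kg). Mean ± SD, n=3.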

Brain [3] = assay: Drug uptake in CD1 mouse brain at 5 to 7 mBq, iv after 3 mins; assay type: ADME, organism-based; settings: in vivo, 0.05 h
In short: (§3)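 Dynamic small-animal PET of an LPS-5-day-treated and a control CD1 mouse. Both were injected simultaneously via the tail vein with [11C]radioligand (~3000 mCi/μmol) and imaged for 90 min in 28 frames. Images reconstructed by 2D OSEM after scatter subtraction. Whole-brain ROIs drawn on mean images gave time-SUV curves.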

Cortex [4] = assay: Drug uptake in CD1 mouse cortex at 5 to 7 mBq, iv after 60 mins; assay type: ADME, organism-based; settings: in vivo, 1 h
In short: (§4)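 Male CD-1 mice (23-28 g). [11C]radioligand given into a lateral tail vein at […], specific radioactivity ~150 GBq/μmol, in 0.2 mL saline. Mice killed by cervical dislocation at several times after injection. Organs and brain regions dissected on ice, weighed and γ-counted against injectate standards. Uptake given as %ID/g tissue, mean ± SD, n=3.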

Heart = assay: Drug uptake in CD1 mouse heart at 5 to 7 mBq, iv; assay type: ADME, organism-based; settings: in vivo; in short: as §4
Cerebellum [5] = assay: Drug uptake in LPS-stimulated CD1 mouse cerebellum at 5 to 7 mBq, iv in presence of AM630; assay type: ADME, organism-based; settings: in vivo; in short: as §1
[6] = Drug uptake in LPS-stimulated CD1 mouse brainstem at 5 to 7 mBq, iv administered 5 days post LPS challenge; assay type: ADME, organism-based; settings: read-out: Drug uptake; in short: as §2
Cannabinoid receptor 2 = Cannabinoid receptor 2 (Homo sapiens, UniProt P34972); assay: Agonist activity at CB2 receptor; assay type: functional
Cannabinoid receptor 2, sequence (P34972 whole entry): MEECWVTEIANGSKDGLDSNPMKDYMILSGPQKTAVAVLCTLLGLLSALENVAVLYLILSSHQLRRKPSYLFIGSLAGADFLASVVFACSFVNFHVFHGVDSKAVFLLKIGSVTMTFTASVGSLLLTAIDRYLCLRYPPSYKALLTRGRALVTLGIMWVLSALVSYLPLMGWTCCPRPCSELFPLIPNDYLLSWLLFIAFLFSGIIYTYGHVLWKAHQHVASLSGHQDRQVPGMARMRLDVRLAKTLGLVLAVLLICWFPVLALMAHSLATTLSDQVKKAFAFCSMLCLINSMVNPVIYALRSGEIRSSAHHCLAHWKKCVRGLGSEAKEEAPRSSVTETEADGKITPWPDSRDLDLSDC

Hippocampus [7] = assay: Drug uptake in LPS-stimulated CD1 mouse hippocampus at 5 to 7 mBq, iv administered 5 days post LPS challenge; assay type: ADME, organism-based; settings: in vivo, 120 h; in short: as §2
[8] = Drug uptake in LPS-stimulated CD1 mouse brainstem at 5 to 7 mBq, iv in presence of AM630; assay type: ADME, organism-based; settings: in vivo; in short: as §1
Brain [9] = assay: Drug uptake in APPswe/PS1dE9 mouse brain at 5 to 7 mBq, iv; assay type: ADME, organism-based; settings: in vivo
In short: (§5)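 Female APPswe/PS1dE9 bigenic mice (line 85, C57Bl/6J background), 18 months old. [11C]radioligand given into a lateral tail vein at […], specific radioactivity ~150 GBq/μmol, in 0.2 mL saline. Mice killed by cervical dislocation at 60 min. Brain regions dissected on ice, weighed and γ-counted against injectate standards. Uptake expressed as blood-normalized %ID/g tissue × body weight (kg).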

[10] = Ratio of drug uptake in brain to blood in LPS-stimulated CD1 mouse at 5 to 7 mBq, iv; assay type: ADME, tissue-based; in short: as §2
Kidney = assay: Drug uptake in CD1 mouse kidney at 5 to 7 mBq, iv; assay type: ADME, organism-based; settings: in vivo; in short: as §4
Hippocampus [11] = assay: Drug uptake in LPS-stimulated CD1 mouse hippocampus at 5 to 7 mBq, iv in presence of AM630; assay type: ADME, organism-based; settings: in vivo; in short: as §1
[12] = Drug uptake in CD1 mouse brainstem at 5 to 7 mBq, iv after 60 mins; assay type: ADME, organism-based; settings: in vivo, 1 h; in short: as §4
Intestine = assay: Drug uptake in CD1 mouse intestine at 5 to 7 mBq, iv; assay type: ADME, organism-based; settings: in vivo; in short: as §4
Brain [13] = assay: Drug uptake in CD1 mouse brain at 5 to 7 mBq, iv in presence of GW-405833; assay type: ADME, organism-based; settings: in vivo; in short: as §1
Brain [14] = assay: Drug uptake in LPS-stimulated CD1 mouse brain at 5 to 7 mBq, iv in presence of AM630; assay type: ADME, organism-based; settings: in vivo; in short: as §1
Cerebellum [15] = assay: Drug uptake in APPswe/PS1dE9 mouse cerebellum at 5 to 7 mBq, iv; assay type: ADME, organism-based; settings: in vivo; in short: as §5
Liver = assay: Drug uptake in CD1 mouse liver at 5 to 7 mBq, iv; assay type: ADME, organism-based; settings: in vivo; in short: as §4
Cerebellum [16] = assay: Drug uptake in CD1 mouse cerebellum at 5 to 7 mBq, iv after 60 mins; assay type: ADME, organism-based; settings: in vivo, 1 h; in short: as §4
Brain [17] = assay: Drug uptake in CD1 mouse brain at 5 to 7 mBq, iv; assay type: ADME, organism-based; settings: in vivo; in short: as §4
[18] = Drug uptake in APPswe/PS1dE9 mouse brainstem at 5 to 7 mBq, iv; assay type: ADME, tissue-based; settings: in vivo; in short: as §5
Cerebellum [19] = assay: Drug uptake in LPS-stimulated CD1 mouse cerebellum at 5 to 7 mBq, iv administered 5 days post LPS challenge; assay type: ADME, organism-based; settings: in vivo, 120 h; in short: as §2
Cortex [20] = assay: Drug uptake in LPS-stimulated CD1 mouse cortex at 5 to 7 mBq, iv in presence of AM630; assay type: ADME, organism-based; settings: in vivo; in short: as §1
Cortex [21] = assay: Drug uptake in APPswe/PS1dE9 mouse cortex at 5 to 7 mBq, iv; assay type: ADME, organism-based; settings: in vivo; in short: as §5
Brain [22] = assay: Drug uptake in LPS-stimulated CD1 mouse brain at 5 to 7 mBq, iv administered 5 days post LPS challenge measured after 3 mins; assay type: ADME, organism-based; settings: in vivo, 0.05 h; in short: as §3
Cortex [23] = assay: Drug uptake in LPS-stimulated CD1 mouse cortex at 5 to 7 mBq, iv administered 5 days post LPS challenge; assay type: ADME, organism-based; settings: in vivo, 120 h; in short: as §2
Hippocampus [24] = assay: Drug uptake in CD1 mouse hippocampus at 5 to 7 mBq, iv after 60 mins; assay type: ADME, organism-based; settings: in vivo, 1 h; in short: as §4
Spleen [25] = assay: Drug uptake in CD1 mouse spleen at 5 to 7 mBq, iv; assay type: ADME, organism-based; settings: in vivo; in short: as §4
Brain [26] = assay: Drug uptake in CD1 mouse brain at 5 to 7 mBq, iv in presence of AM630; assay type: ADME, organism-based; settings: in vivo; in short: as §1

Question: Which results are given for `Cc1s/c(=N\C(=O)C2C(C)(C)C2(C)C)n(CCO[11CH3])c1C`?
Answer: Drug uptake (Spleen [1]): Not Active; Drug uptake (Brain [2]): 1.5 % ID/g; SUV (Brain [3]): 0.5; Drug uptake (Cortex [4]): 0.3 % ID/g; Drug uptake (Heart): 0.7 % ID/g; Drug uptake (Cerebellum [5]): Not Active; tissue uptake at 120 h [6]: 2.1 %ID/g; Ki (Cannabinoid receptor 2): 0.7 nM; Drug uptake (Hippocampus [7]): 1.9 % ID/g; Drug uptake [8]: Not Active; Drug uptake (Brain [9]): Not Active; Kp [10]: 3.3; Drug uptake (Kidney): 2.2 % ID/g; Drug uptake (Hippocampus [11]): Not Active; Drug uptake [12]: 0.3 % ID/g; Drug uptake (Intestine): 1.5 % ID/g; Drug uptake (Brain [13]): Not Active; Drug uptake (Brain [14]): Not Active; Drug uptake (Cerebellum [15]): Not Active; Drug uptake (Liver): 4.9 % ID/g; Drug uptake (Cerebellum [16]): 0.3 % ID/g; Drug uptake (Brain [17]): 0.3 % ID/g; Drug uptake [18]: Not Active; Drug uptake (Cerebellum [19]): 1.8 % ID/g; Drug uptake (Cortex [20]): Not Active; Drug uptake (Cortex [21]): Not Active; SUV (Brain [22]): 2.3; Drug uptake (Cortex [23]): 1.7 % ID/g; Drug uptake (Hippocampus [24]): 0.3 % ID/g; Drug uptake (Spleen [25]): 1.3 % ID/g; Drug uptake (Brain [26]): Not Active
